According to ChEMBL document CHEMBL1139455, “Three-dimensional quantitative structure-activity relationship modeling of cocaine binding by a novel human monoclonal antibody” (J Med Chem, 2004):

What was measured:
[1] = test system: Monoclonal antibody (mAb) 2E2; assay: Binding affinity against human monoclonal antibody (mAb) 2E2 relative to cocaine by ELISA method.
Outline: (§1)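 Competition ELISA with human mAb 2E2 (from SCID mouse ascites, partially purified by sodium sulfate precipitation and protein A chromatography). Detection with biotinylated goat anti-human IgG (γ-chain-specific). IC50 obtained by three-parameter logistic fit. RBA is the competitor IC50 divided by the cocaine IC50. Values are averages of three or more independent experiments, each done in duplicate.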

[2] = biological target: Monoclonal antibody (mAb) 2E2; assay: Relative binding affinity against human monoclonal antibody 2E2 compared to [3H]cocaine
Outline: (§2)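 Radioligand competition with 1 nM [3H]-cocaine diluted with 14 nM unlabeled cocaine and 0.4 nM mAb 2E2, against varying unlabeled competitor. Separation was by double-antibody precipitation (goat anti-human Fc) and read by scintillation counting. Duplicate data were fitted to a three-parameter logistic equation for IC50. RBA is the Ki of the compound divided by the Ki of cocaine. Three repeats were run.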

[3] = test system: Monoclonal antibody (mAb) 2E2; assay: Relative binding affinity against human monoclonal antibody (mAb) 2E2 compared to cocaine
[4] = test system: Monoclonal antibody (mAb) 2E2; assay: Binding affinity against human monoclonal antibody (mAb) 2E2 by ELISA; outline: as §1
[5] = test system: Monoclonal antibody (mAb) 2E2; assay: Relative binding affinity for human monoclonal antibody (mAb) 2E2
[6] = biological target: Monoclonal antibody (mAb) 2E2; assay: Dissociation Constant for human monoclonal antibody 2E2 with [3H]cocaine
Outline: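 Saturation binding of [3H]-cocaine to mAb 2E2. Bound ligand was separated by double-antibody precipitation, using goat anti-human Fc as the first antibody, and counted by liquid scintillation. Kd was fitted from counts per minute against total cocaine concentration to a binding isotherm. Points are averages of duplicates. Each experiment was run three times.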

[7] = biological target: Monoclonal antibody (mAb) 2E2; assay: Binding affinity towards human monoclonal antibody 2E2 using [3H]cocaine; outline: as §2

CN1C2CCC1[C@@H](C(=O)O)[C@@H](OC(=O)c1ccc(O)cc1)C2 (some centres undefined)
relative binding affinity (RBA) [1]: 36

CN1C2CCC1[C@@H](C(N)=O)[C@@H](OC(=O)c1ccccc1)C2 (some centres undefined)
relative binding affinity (RBA) [1]: 22

COC(=O)[C@H]1C2CCC(C[C@@H]1OC(=O)c1ccccc1)N2 (stereo in doubt; 36)
relative binding affinity (RBA) [1]: 1100

CN1C2CCC1CC(O)C2 (centres undefined)
relative binding affinity (RBA) [1]: 91000

COC(=O)[C@H]1C2CCC(C[C@@H]1OC(=O)c1ccccc1)N2 (stereo in doubt)
relative binding affinity (RBA) [1]: 1800

CN1C2CCC1[C@@H](C(=O)O)[C@@H](O)C2 (some centres undefined)
Ki [2]: 95000 nM | relative binding affinity (RBA) [3]: 28000 | relative binding affinity (RBA) [1]: 28000

COC(=O)[C@@H]1C2CCC(C[C@@H]1O)N2C (some centres undefined)
Ki [2]: 5200 nM | relative binding affinity (RBA) [3]: 1500 | relative binding affinity (RBA) [1]: 2500

CN1C2CCC1[C@@H](C(=O)O)[C@@H](OC(=O)c1cccc(O)c1)C2 (some centres undefined)
relative binding affinity (RBA) [1]: 32

COC(=O)[C@@H]1C2CC[C@H](C[C@@H]1c1ccccc1)N2C
relative binding affinity (RBA) [1]: 29

CON(C)C(=O)[C@@H]1C2CCC(C[C@@H]1OC(=O)c1ccccc1)N2C (some centres undefined)
relative binding affinity (RBA) [1]: 21

CCOC(=O)[C@@H]1C2CCC(C[C@@H]1OC(=O)c1ccccc1)N2C (some centres undefined) [COCAETHYLENE]
Ki [2]: 3.4 nM | relative binding affinity (RBA) [3]: 0.97 | relative binding affinity (RBA) [1]: 0.74

CNC(=O)[C@@H]1C2CCC(C[C@@H]1OC(=O)c1ccccc1)N2C (some centres undefined)
relative binding affinity (RBA) [1]: 29

COC(=O)C1C2CCC(C[C@@H]1c1ccc(C)cc1)N2C (single isomer, unassigned)
relative binding affinity (RBA) [1]: 14

CCOC(=O)[C@@H]1C2C(C)CC(C[C@@H]1OC(=O)c1ccccc1)N2C (some centres undefined)
relative binding affinity (RBA) [1]: 0.21

CCCC[N+]1(C)C2CC(OC(=O)[C@H](CO)c3ccccc3)CC1C1OC12 (some centres undefined)
relative binding affinity (RBA) [1]: 3700

O=C(O[C@H]1CC2CCC(N2)[C@H]1C(=O)O)c1ccccc1 (some centres undefined)
relative binding affinity (RBA) [1]: 120

C[N+]1([O-])[C@@H]2CC[C@H]1C[C@@H](OC(=O)C(CO)c1ccccc1)C2 (some centres undefined)
relative binding affinity (RBA) [1]: 90000

COC(=O)[C@H]1[C@@H](c2ccc(F)cc2)C[C@H]2CC[C@H]1N2C
relative binding affinity (RBA) [1]: 19

COC(=O)C1C2CC[C@H](C[C@@H]1c1ccc(Cl)cc1)N2C (some centres undefined)
relative binding affinity (RBA) [1]: 9.3

C[N+]1(C)[C@@H]2C[C@@H](OC(=O)[C@H](CO)c3ccccc3)C[C@H]1[C@@H]1O[C@@H]12
relative binding affinity (RBA) [1]: 5900

COC(=O)[C@H]1[C@@H](OC(=O)c2ccccc2)C[C@@H]2CC[C@H]1N2C [COCAINE]
relative binding affinity (RBA) [4]: 1 | relative binding affinity (RBA) [5]: 1 | Kd [6]: 4.4 nM | Ki [7]: 3.5 nM

CN1C2CCC1[C@@H](C(=O)O)[C@@H](OC(=O)c1ccccc1)C2 (some centres undefined)
Ki [2]: 43 nM | relative binding affinity (RBA) [3]: 12 | relative binding affinity (RBA) [1]: 9.8

COC(=O)[C@@H]1C2CCC(C[C@@H]1c1ccc(I)cc1)N2C (some centres undefined)
relative binding affinity (RBA) [1]: 4.5

COC(=O)[C@@H]1C2CCC(C[C@@H]1OC(=O)c1cccc(O)c1)N2C (some centres undefined)
relative binding affinity (RBA) [1]: 8.4

COC(=O)[C@@H]1C2CCC(C[C@@H]1OC(=O)c1ccccc1)N2 (some centres undefined)
relative binding affinity (RBA) [1]: 4.3

CN1[C@@H]2C[C@@H](OC(=O)[C@H](CO)c3ccccc3)C[C@H]1[C@@H]1O[C@H]12
relative binding affinity (RBA) [1]: 49000

CN1C2CC(OC(=O)[C@](O)(CO)c3ccccc3)CC1C1OC12 (some centres undefined)
relative binding affinity (RBA) [1]: 59000

COC(=O)[C@@H]1C2CCC(C[C@@H]1c1ccc(Cl)c(Cl)c1)N2C (some centres undefined)
relative binding affinity (RBA) [1]: 8.5

C[N+]1([O-])C2CC(OC(=O)[C@H](CO)c3ccccc3)CC1C1OC12 (some centres undefined)
relative binding affinity (RBA) [1]: 130000

CCCOC(=O)[C@@H]1C2CCC(C[C@@H]1OC(=O)c1ccccc1)N2C (some centres undefined)
relative binding affinity (RBA) [1]: 0.23

COC(=O)C1=CCC2CCC1N2C (centres undefined)
relative binding affinity (RBA) [1]: 21000

CN(C)C(=O)[C@@H]1C2CCC(C[C@@H]1OC(=O)c1ccccc1)N2C (some centres undefined)
relative binding affinity (RBA) [1]: 7.4

CN1C2CCC1[C@@H](C(=O)Oc1ccccc1)[C@@H](c1ccc(Cl)cc1)C2 (some centres undefined)
relative binding affinity (RBA) [1]: 1.7
